Series [1] can be described thus: Binding affinity to heme in HEPES buffer at pH 7.4 upto 60 uM after 30 mins by Jobs plot.
A short description of series [2]: Toxicity against human erythrocytes assessed as heme-induced hemolysis up to 30 uM in absence of heme. The conditions noted are these: erythrocyte. Format: cell-based. The gist of the method:
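Fresh heparinized human donor erythrocytes, washed six times in PBS, pH 7.4, used as a 0.5% suspension. Drugs up to 30 µM without heme were tested. Hemolysis was followed by turbidity at 630 nm, with a cells-only well taken as 0% hemolysis.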

Series [3] can be described thus: Inhibition of beta-hematin formation after 16 hrs.
Series [4] is described as follows: Binding affinity to heme in phosphate buffer at pH 7.4 by Hills plot.
Series [5] relates to Plasmodium falciparum. The series can be described thus: Antimalarial activity against chloroquine-sensitive Plasmodium falciparum D6 infected in human erythrocytes after 48 hrs. Conditions: D6, 48 h. It is filed as functional, organism-based. The gist of the method:
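Human erythrocytes infected with chloroquine-sensitive P. falciparum clone D6, mainly rings, at 4% parasitemia and 5% hematocrit. Cultured in RPMI 1640 with 10% human AB serum, with serial drug dilutions in triplicate. Incubated 48 h at 37°C in a candle jar. Parasitized cells per 10,000 counted on Giemsa-stained thin smears. Inhibition vs drug-free control was plotted, and IC50 (µM) read graphically.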

Series [6] can be described thus: Toxicity against human erythrocytes assessed as potentiation of heme-induced hemolysis at 10 uM in presence of heme. Format: cell-based. The conditions noted are these: erythrocyte. The procedure, abridged: (§1)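 Washed fresh human erythrocytes (0.5% in PBS, pH 7.4) were used. Heme, either 0–20 µM with 10 µM drug or 10 µM with various drug concentrations, was preincubated 10 min in PBS, then cells were added. Plates were shaken 2 h at 37°C and read at 630 nm. Percent hemolysis was calculated relative to a cells-only control. Error bars are SD.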

The nature of series [7]: Binding affinity to heme in HEPES buffer at pH 7.4 upto 20 uM after 30 mins by Jobs plot. The procedure, abridged: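 Continuous-variation (Job's) method: drug and heme mixed in 40% DMSO buffered with 20 mM HEPES, pH 7.4, at a constant combined final concentration of 10 µM. Mixtures were held 30 min at room temperature (25°C). Differential absorbance at 400 nm was taken as the mixture absorbance minus the summed heme and drug absorbances. Three independent experiments, mean ± SEM.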

A short description of series [8]: Toxicity against human erythrocytes assessed as potentiation of heme-induced hemolysis in presence of variable concentration of heme. It is filed as cell-based. The conditions noted are these: erythrocyte. The gist of the method: as §1
Series [9] is described as follows: Binding affinity to heme in HEPES buffer at pH 7.4 after 30 mins by Jobs plot. The gist of the method:
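Continuous-variation (Job's) plot: drug–heme mixtures in 40% DMSO buffered with 20 mM HEPES, pH 7.4, total heme plus drug held at 10 µM. Incubated 30 min at room temperature (25°C). Differential absorbance at 400 nm was taken as mixture minus summed heme and drug absorbance. Mean ± SEM of three independent experiments.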

Structures are written as SMILES. Activity calls are given as the source filed them. The calls are words filed in the database; no cut-off is given here.

In ChEMBL document CHEMBL1155769 (Antimicrob Agents Chemother, 2007) one finds Activity, IC50 and Ka data, which are given here for three compounds.

For `COc1cc(NC(C)CCCN)c2nc(C(C)(C)C)ccc2c1` (centres undefined), the outcome in series [1] was Active. Besides, the Activity entry in series [2] is listed as “Not Active”; in series [6], “Dose-dependent effect”. Further, the IC50 came out at 2900 nM in series [3] and 100 nM in series [5]. This compound yielded a Ka in series [4] of 0.61 ×10⁵ /M.

In the case of `CCN(CC)CCCC(C)Nc1ccnc2cc(Cl)ccc12` (centres undefined) [CHLOROQUINE], the result in series [7] was Active. Besides, the figures for the Activity entry in [2] and in series [6] were “Not Active” and “Dose-dependent effect”, respectively.

On to `COc1cc(NC(C)CCCN)c2ncccc2c1` (centres undefined) [PRIMAQUINE], for which the Activity result in series [2], in series [8] and in [6] was “Not Active” throughout. Further, the result in series [4] and in series [9] was inactive.

As usually defined, the IC50 is the concentration that inhibits the measured activity by half.
